From ChEMBL document CHEMBL5053496, “Antibacterial sulfonimidamide-based oligopeptides as type I signal peptidase inhibitors: Synthesis and biological evaluation” (Eur J Med Chem, 2021)
pIC50: −log10 of the molar value. Values after ≈ are worked out from the molar mass of the structure shown.

Tests used:
Staphylococcus aureus = assay: Antibacterial activity against staphylococcus aureus ATCC 29213 assessed as inhibition of bacterial growth measured after 16 to 20 hrs; type: functional; settings: time 16-20 hrs
In short: (§1)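 Read visually as complete growth inhibition by the unaided eye, with medium-only wells as control.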

[1] = Inhibition of Escherichia coli LepB using dabcyl-VEVGGTATA GFSPRGLE-EDANS and dabcyl-KLTGFTVKPVQAIA GYEILE-EDANS-OH as substrates preincubated for 10 mins followed by substrate addition by FRET assay
In short: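 FRET assay with recombinant E. coli LepB, final about 50 nM. Enzyme pre-incubated with inhibitor 10 min at 22 °C, then substrate added at 8 µM. Linear fluorescence increase from cleavage followed at 22 °C for 2 h. IC50 from non-linear regression of sigmoidal rate vs. inhibitor concentration curves.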

Escherichia coli [2] = assay: Antibacterial activity against Escherichia coli harboring tolC efflux defective mutant assessed as inhibition of bacterial growth measured after 16 to 20 hrs; type: functional; settings: time 16-20 hrs
In short: (§2)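 MIC read visually as the lowest concentration giving complete growth inhibition to the unaided eye, with medium-only wells as the control.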

Pseudomonas aeruginosa [3] = assay: Antibacterial activity against efflux pump deficient Pseudomonas aeruginosa PAO750 assessed as inhibition of bacterial growth measured after 16 to 20 hrs; type: functional; settings: time 16-20 hrs; in short: as §1
Pseudomonas aeruginosa [4] = assay: Antibacterial activity against wild type Pseudomonas aeruginosa PAO1 assessed as inhibition of bacterial growth measured after 16 to 20 hrs; type: functional; settings: time 16-20 hrs; in short: as §1
Escherichia coli [5] = assay: Antibacterial activity against wild type Escherichia coli ATCC 25922 assessed as inhibition of bacterial growth measured after 16 to 20 hrs; type: functional; settings: time 16-20 hrs; in short: as §1
Klebsiella pneumoniae = assay: Antibacterial activity against wild type Klebsiella pneumoniae ATCC 13883 assessed as inhibition of bacterial growth measured after 16 to 20 hrs
HepG2 = assay: Cytotoxicity against human HepG2 cells assessed as reduction in cell viability measured after 72 hrs by fluorometric assay; type: cell-based; settings: HepG2, 72 h
In short: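 HepG2 cells grown with L-glutamine 2 mM, passaged twice weekly, used up to 20 passages. Seeded at 1000 cells/well in 384-well plates, exposed 72 h. Fluorescence read-out; survival index (%) = test-well fluorescence as percent of control cultures, blanks subtracted. Assay accepted if control signal-to-noise >10, CV <30%, bortezomib positive control SI <5%.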

Escherichia coli [6] = assay: Antibacterial activity against Escherichia coli D22 mutant assessed as inhibition of bacterial growth measured after 16 to 20 hrs; type: functional; settings: time 16-20 hrs; in short: as §2
[7] = Hemolytic activity against human RBC assessed as hemolysis measured after 45 mins; type: ADME, tissue-based, Erythrocyte; settings: red blood cells (RBC), read-out: Activity
In short: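 Human RBCs from heparinized blood, washed three times in Tyrode buffer pH 7.4. Final 100 µM compound, 1% DMSO, 50% RBC; 37 °C, 45 min, shaking 250 rpm. Cells spun off, supernatant hemoglobin read at 540 nm. Percent hemolysis relative to 2% Triton X-100 full lysis and buffer-only negative control.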

Acinetobacter baumannii = assay: Antibacterial activity against Acinetobacter baumanii ATCC 19606 assessed as inhibition of bacterial growth measured after 16 to 20 hrs; type: functional; settings: ATCC 19606 = CIP 70.34 = JCM 6841, time 16-20 hrs; in short: as §1

Compound CCCCCCc1ccc(-c2ccc([S@](=N)(=O)N3CCC[C@H]3C(=O)N[C@H](C(=O)N[C@@H](C)C(=O)NC(CC(N)=O)C(=O)N[C@@H](C)B3O[C@@H]4C[C@H]5C[C@H](C5(C)C)[C@]4(C)O3)[C@@H](C)O)cc2)cc1 (mixture of isomers) has an MIC (Staphylococcus aureus) of 4 µg/mL, a pIC50 [1] of 5.97 and an MIC (Escherichia coli [2]) of 4 µg/mL. The MIC (Pseudomonas aeruginosa [3]) was > 64 µg/mL, the MIC (Pseudomonas aeruginosa [4]) was > 64 µg/mL and the MIC (Escherichia coli [5]) was > 64 µg/mL. The MIC (Klebsiella pneumoniae) was > 64 µg/mL, the pIC50 (HepG2) was 5.53 and the MIC (Escherichia coli [6]) was 8 µg/mL. For the same compound, the hemolysis at 0.75 h [7] was 2.15% and the MIC (Acinetobacter baumannii) was > 64 µg/mL.
With CCCCCCc1ccc(-c2ccc(S(=O)(=O)N3CCC[C@H]3C(=O)N[C@H](C(=O)N[C@@H](C)C(=O)NC(CC(N)=O)C(=O)N[C@@H](C)B3O[C@@H]4C[C@H]5C[C@H](C5(C)C)[C@]4(C)O3)[C@@H](C)O)cc2)cc1 (mixture of isomers) the MIC (Staphylococcus aureus) was > 64 µg/mL, the pIC50 [1] was 7.15 and the MIC (Escherichia coli [2]) was > 64 µg/mL. The MIC (Pseudomonas aeruginosa [3]) was > 64 µg/mL, the MIC (Pseudomonas aeruginosa [4]) was > 64 µg/mL and the MIC (Escherichia coli [5]) was > 64 µg/mL. For the same compound, the MIC (Klebsiella pneumoniae) was > 64 µg/mL, the pIC50 (HepG2) was 6.24 and the MIC (Escherichia coli [6]) was > 64 µg/mL. The hemolysis at 0.75 h [7] was 14.5% and the MIC (Acinetobacter baumannii) was > 64 µg/mL.
With CCCCCCc1ccc(-c2ccc([S@@](=N)(=O)N3CCC[C@H]3C(=O)N[C@H](C(=O)N[C@@H](C)C(=O)NC(CC(N)=O)C(=O)N[C@@H](C)B3O[C@@H]4C[C@H]5C[C@H](C5(C)C)[C@]4(C)O3)[C@@H](C)O)cc2)cc1 (mixture of isomers) the MIC (Staphylococcus aureus) was 4 µg/mL, the pIC50 [1] was 5.95 and the MIC (Escherichia coli [2]) was 4 µg/mL. For the same compound, the MIC (Pseudomonas aeruginosa [3]) was > 64 µg/mL, the MIC (Pseudomonas aeruginosa [4]) was > 64 µg/mL and the MIC (Escherichia coli [5]) was > 64 µg/mL. The MIC (Klebsiella pneumoniae) was > 64 µg/mL, the pIC50 (HepG2) was 5.52 and the MIC (Escherichia coli [6]) was 32 µg/mL. For the same compound, the hemolysis at 0.75 h [7] was 0.35% and the MIC (Acinetobacter baumannii) was > 64 µg/mL.
In the case of CCCCCCc1ccc(-c2ccc(S(=O)(=NCCN)N3CCC[C@H]3C(=O)N[C@H](C(=O)N[C@@H](C)C(=O)NC(CC(N)=O)C(=O)N[C@@H](C)B3O[C@@H]4C[C@H]5C[C@H](C5(C)C)[C@]4(C)O3)[C@@H](C)O)cc2)cc1 (stereo not given in full), the MIC (Staphylococcus aureus) was < 1 µg/mL, the pIC50 [1] was 6.88 and the MIC (Escherichia coli [2]) was 16 µg/mL (≈ 16.9 µM). The MIC (Pseudomonas aeruginosa [3]) was > 64 µg/mL, the MIC (Pseudomonas aeruginosa [4]) was > 64 µg/mL and the MIC (Escherichia coli [5]) was 64 µg/mL (≈ 67.4 µM). For the same compound, the MIC (Klebsiella pneumoniae) was > 64 µg/mL, the pIC50 (HepG2) was 5.28 and the MIC (Escherichia coli [6]) was 8 µg/mL (≈ 8.43 µM). The hemolysis at 0.75 h [7] was 5.32% and the MIC (Acinetobacter baumannii) was 64 µg/mL (≈ 67.4 µM).
In the case of CCCCCCCCCCCCS(=O)(=O)N1CCC[C@H]1C(=O)N[C@H](C(=O)N[C@@H](C)C(=O)NC(CC(N)=O)C(=O)N[C@@H](C)B1O[C@@H]2C[C@H]3C[C@H](C3(C)C)[C@]2(C)O1)[C@@H](C)O (mixture of isomers), the MIC (Staphylococcus aureus) was < 1 µg/mL, the pIC50 [1] was 7.25 and the MIC (Escherichia coli [2]) was 8 µg/mL. The MIC (Pseudomonas aeruginosa [3]) was 32 µg/mL, the MIC (Pseudomonas aeruginosa [4]) was > 64 µg/mL and the MIC (Escherichia coli [5]) was > 64 µg/mL. For the same compound, the MIC (Klebsiella pneumoniae) was > 64 µg/mL, the pIC50 (HepG2) was 5.92 and the MIC (Escherichia coli [6]) was 16 µg/mL. For the same compound, the hemolysis at 0.75 h [7] was 0.1% and the MIC (Acinetobacter baumannii) was > 64 µg/mL.
